CendR NRP1 mod – modulators of CendR peptide binding to NRP-1, primary screen, biochemical, fluorescence polarization, uHTS; FAM-RPARPAR peptide binding to NRP-1; inhibition, % at 25 µM; 360,000 tested, 0.85% active; AID 602438, 2012;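 active = inhibition or corrected inhibition above about 18%, plus a signal ratio from 0.5 to 1.5, limit read from the data, passing the limit was not always enough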
HIF activator – HIF pathway transcriptional activators, primary screen, cell-based, U2OS HRE-luciferase, luminescence | U2OS HRE-luciferase reporter; normalized: DMSO 0%, desferrioxamine 100% | 300,000 tested, 0.32% active | activation, % at 7.5 µM (by protocol) | AID 1910, 2009;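 active = mean activation of at least 10% of the iron chelator positive control signal, with at least half of replicates also reaching 10%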
V-ATPase pH – regulators of yeast V-ATPase proton pumping, primary screen, pHLuorin cytosolic pH fluorescence; S. cerevisiae; response, % at 10 µM; 350,000 tested, 0.37% active; in the data active = response mostly above about 7.3%, no sharp cut-off; inactive = mostly below about 5.4%; also: actives read high
CR mimetic SO – reduction of superoxide in aged yeast, primary screen, HTS | S. cerevisiae aged cells, superoxide DHE fluorescence; hits give low values | superoxide response (% of plate mean), % at 10 µM | 330,000 tested, 0.18% active | AID 2690, 2010;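 active = superoxide response under a set limit, about three screen SD below normal, cut at about 65% in these data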;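 also: yeast aged for seven days with compound at 30 °C before DHE staining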
T cruzi inh – inhibitors of intracellular T. cruzi growth, primary screen, luminescence, NIH3T3 host cells | T. cruzi beta-gal in NIH3T3, 90 h | inhibition, % (concentration not given with the values) | 300,000 tested, 1.4% active | AID 1885, 2009;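 active = mean inhibition across valid replicates above about 55%, limit read from the data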;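 also: signal also drops with host cell toxicity which is not excluded here; higher percent means less beta-gal luminescence so fewer parasites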
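System – NIH/3T3 host cells with β-galactosidase reporter T. cruzi · Doses – single 50 nL compound addition per well in DMSO · Reagent – 5000 T. cruzi trypomastigotes/well · Medium – Low-serum DMEM with 2% FBS · Timing – ≥90 h infection period, 3 h prior cell attachment · Evaluation – parasite load inhibition, % · Technique – GalScreen luminescence, 60 min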
AI-2 QS modul – Vibrio harveyi AI-2 quorum sensing modulators, primary screen, JMH597 strain, luminescence/OD600 ratio; Vibrio harveyi JMH597 AI-2 luminescence/OD600 ratio, 9 h; hits give low values; strain lacks LuxN and CqsS sensors; 0 = neutral-control median; activity change, % at 7.5 µM; 300,000 tested, 0.4% active; in the data active = activity change below about -75%, passing the limit was not always enough;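 also: luminescence divided by OD600 gain over 9 h not by final OD600 alone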
Hits are given with their value. In the library only some 3% were active in any assay of this set; here they are far more common.

`Cc1ccc(C)c(N/C(N)=N/c2nc(C)cc(C)n2)c1` gave CendR NRP1 mod inactive, HIF activator inactive, V-ATPase pH inactive, CR mimetic SO inactive, T cruzi inh 65 and AI-2 QS modul inactive.
CCOc1ccc(/C=C2/Sc3ccc(C(=O)NCC4CCCO4)cc3N(C)C2=O)cc1OC (stereo unspecified) was read as CendR NRP1 mod 27, HIF activator inactive, V-ATPase pH inactive, CR mimetic SO inactive, T cruzi inh inactive and AI-2 QS modul inactive.
Screening COc1ccc(NC2CCCN(C(=O)c3ccc4nccnc4c3)C2)cc1OC (stereo unspecified) returned CendR NRP1 mod inactive, HIF activator inactive, V-ATPase pH inactive, CR mimetic SO inactive, T cruzi inh inactive and AI-2 QS modul inactive.
`CN(C)CCCn1c(SCC(=O)N2c3ccccc3Sc3ccccc32)nc2ccccc2c1=O` gave CendR NRP1 mod inactive, HIF activator inactive, V-ATPase pH inactive, CR mimetic SO inactive, T cruzi inh 58 and AI-2 QS modul inactive.
CCCCC1(CC)C(=O)NC(=O)NC1=Nc1ccc(OC)cc1 (stereo unspecified) was read as CendR NRP1 mod inactive, HIF activator inactive, V-ATPase pH inactive, CR mimetic SO inactive, T cruzi inh inactive and AI-2 QS modul inactive.
Screening Cn1c(=NC(=O)c2ccc(S(=O)(=O)N3CCCc4ccccc43)cc2)sc2cc(S(C)(=O)=O)ccc21 returned CendR NRP1 mod inactive, HIF activator inactive, V-ATPase pH inactive, CR mimetic SO inactive, T cruzi inh inactive and AI-2 QS modul inactive.
`O=c1[nH]c(Nc2nc3ccccc3o2)nc2c1CCCC2` gave CendR NRP1 mod inactive, HIF activator inactive, V-ATPase pH inactive, CR mimetic SO inactive, T cruzi inh 60 and AI-2 QS modul inactive.
Screening CCc1ccc(C(=O)N2CCC(c3nc4ccccc4s3)CC2)cc1 returned CendR NRP1 mod inactive, HIF activator inactive, V-ATPase pH inactive, CR mimetic SO inactive, T cruzi inh inactive and AI-2 QS modul inactive.
CC1CN(Cc2nc3c(c(=O)n(C)c(=O)n3C)n2Cc2ccccc2)CC(C)O1 (stereo unspecified) was read as CendR NRP1 mod inactive, HIF activator inactive, V-ATPase pH inactive, CR mimetic SO inactive, T cruzi inh inactive and AI-2 QS modul inactive.
For Cc1ccc(/C(N)=N/OC(=O)Cc2ccccc2)cc1 the results were CendR NRP1 mod inactive, HIF activator inactive, V-ATPase pH inactive, CR mimetic SO inactive, T cruzi inh inactive and AI-2 QS modul inactive.
`O=C(/C=C/c1ccccc1)NNC(=O)C1CC1` gave CendR NRP1 mod inactive, HIF activator inactive, V-ATPase pH inactive, CR mimetic SO inactive, T cruzi inh inactive and AI-2 QS modul inactive.
For Cc1ccc(Cl)cc1NS(=O)(=O)c1ccccc1 the results were CendR NRP1 mod inactive and V-ATPase pH inactive.
For O=S(=O)(NCc1ccccc1)c1ccc(S(=O)(=O)N(Cc2ccccn2)Cc2ccco2)cc1 the results were CendR NRP1 mod 37.5, HIF activator inactive, V-ATPase pH inactive, CR mimetic SO inactive, T cruzi inh inactive and AI-2 QS modul inactive.
For COc1ccc(OC)c(/C=N/NC(=O)c2ccc(Cn3cc([N+](=O)[O-])cn3)o2)c1 the results were CendR NRP1 mod inactive, HIF activator inactive, V-ATPase pH inactive, CR mimetic SO inactive, T cruzi inh inactive and AI-2 QS modul inactive.
Screening COc1ccc(Cc2noc(CN3CCN(C4CCc5ccccc5C4)CC3)n2)cc1OC (stereo unspecified) returned CendR NRP1 mod inactive, HIF activator inactive, V-ATPase pH inactive, CR mimetic SO inactive, T cruzi inh 57 and AI-2 QS modul inactive.
`CCNC(=S)N1CCCC(c2nc3ccc(C)cc3[nH]2)C1` (stereo unspecified) gave CendR NRP1 mod inactive, HIF activator inactive, V-ATPase pH inactive, CR mimetic SO inactive, T cruzi inh inactive and AI-2 QS modul inactive.
For CC(=O)Nc1ccc2nc(NC(=O)c3ccc([N+](=O)[O-])s3)sc2c1 the results were HIF activator inactive, CR mimetic SO inactive, T cruzi inh 56 and AI-2 QS modul inactive.
`CCCc1cc(NCc2ccccn2)n2nc(C)c(-c3ccccc3)c2n1` gave CendR NRP1 mod inactive, HIF activator inactive, V-ATPase pH inactive, CR mimetic SO inactive and T cruzi inh 54.6.
For COC(=O)Cc1ccc(NC(=S)NCCSc2ccc(C)cc2)cc1 the results were CendR NRP1 mod 29, HIF activator inactive, V-ATPase pH inactive, CR mimetic SO inactive, T cruzi inh inactive and AI-2 QS modul inactive.
Screening COc1ccc(S(=O)(=O)NCCc2cn3nc(C)c(C)nc3n2)cc1 returned CendR NRP1 mod inactive, HIF activator inactive, V-ATPase pH inactive, CR mimetic SO inactive, T cruzi inh inactive and AI-2 QS modul inactive.
Screening CC(C)C(=O)N1CCC2(CC1)Oc1ccc(F)cc1C(=O)C21CC(c2ccc(Cl)cc2)=NO1 (stereo unspecified) returned CendR NRP1 mod 25, HIF activator inactive, V-ATPase pH inactive, CR mimetic SO inactive, T cruzi inh inactive and AI-2 QS modul inactive.
Screening CC(C)N(CCCNC(=O)Cn1ncc2c([nH]c3ccccc32)c1=O)Cc1ccccc1 returned CendR NRP1 mod 25.9, HIF activator inactive, V-ATPase pH inactive, CR mimetic SO inactive, T cruzi inh inactive and AI-2 QS modul inactive.
`COC1CCCN(C(=O)c2ccc(OC3CCN(CCc4ccccc4)CC3)cc2)C1` (stereo unspecified) gave CendR NRP1 mod inactive, HIF activator inactive, V-ATPase pH inactive, CR mimetic SO inactive, T cruzi inh inactive and AI-2 QS modul inactive.
For Cc1cc2cc(CNC(=S)NCc3ccccc3)ccc2n1C the results were CendR NRP1 mod 22, HIF activator inactive, V-ATPase pH inactive, CR mimetic SO inactive, T cruzi inh inactive and AI-2 QS modul inactive.
For COc1cc(NC(=O)c2cc(-c3ccc4c(c3)OCO4)on2)cc(OC)c1OC the results were CendR NRP1 mod inactive, HIF activator inactive, V-ATPase pH inactive, CR mimetic SO inactive, T cruzi inh 59 and AI-2 QS modul inactive.
For COC(=O)c1ccc(-n2c(C)cc(C(=O)CCl)c2C)cc1 the results were CendR NRP1 mod inactive, HIF activator inactive, V-ATPase pH inactive, CR mimetic SO inactive, T cruzi inh inactive and AI-2 QS modul inactive.
Cc1cc(Cl)c(OCCCNCc2ccccc2)c(Br)c1 was read as CendR NRP1 mod inactive, HIF activator inactive, V-ATPase pH inactive, CR mimetic SO inactive, T cruzi inh 56 and AI-2 QS modul inactive.

Screens from PubChem BioAssay.
